Measured values reported in ChEMBL document CHEMBL1129651, “3-Phenyl-substituted imidazo[1,5-alpha]quinoxalin-4-ones and imidazo[1,5-alpha]quinoxaline ureas that have high affinity at the GABAA/benzodiazepine receptor complex” (J Med Chem, 1996).
pKi: −log10 of the molar value.

Key:
Mus musculus [1] = species: Mus musculus; test: Antagonism of benzodiazepine traction in mice; format: functional
Summary of the method: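 Male CF-1 mice given triazolam 1 mg/kg ip together with test compound ip, starting at 100 mg/kg, in 0.25% aqueous methyl cellulose. Dose-response run on 0.5 log scale. Loss of traction scored 15 min later. Absence of the expected loss marks antagonism. ED50 taken from lower doses.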

Mus musculus [2] = species: Mus musculus; test: Compound was tested for acute electroshock physical dependence activity (drug MA50/V122 MA50); Active; format: functional
Summary of the method: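 Male CF-1 mice, 10/group, dosed sc twice daily for 3 days (0800, then 2 times that dose at 1600). Flumazenil 2.5 mg/kg iv in 5% aqueous N,N-dimethylacetamide given 24 h after the last dose. 5 min later electroshock seizure threshold estimated by up-down method (0.05 log steps; transpinnal 0.6 ms pulses, 100 Hz, 0.2 s). Comparison is against a saline-treated, flumazenil-injected control group.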

[3] = biological target: GABA-A receptor; anion channel; test: Binding affinity against benzodiazepine receptor (BzR) in rat cortical membranes determined by competition experiments with radiolabeled [3H]flunitrazepam (Fnz); format: cell membranes
Rattus norvegicus = test: Ability to antagonize metrazole-induced seizures (clonic and tonic) in rats after intraperitoneal injection; conditions: ip
[4] = biological target: GABA-A receptor; anion channel (Rattus norvegicus) (UniProt O09028+P15431+P18506+P18508+P19969+P20236+P23574+P23576+P28471+P28473+P30191+P62813+P63079+P63138+Q91ZM7+Q9ES14)

`COc1ccc(-c2ncn3c2CN(C(=O)N2CC(C)N(C)C(C)C2)c2ccccc2-3)cc1` (stereo not given) showed an ED50 (Mus musculus [1]) greater than 30 mg/kg, an Activity (Mus musculus [2]) of 0.6 and a pKi [3] of 8.38. It also gave an ED50 (Rattus norvegicus) of 0.8 mg/kg and a TBPS shift [4] of 0.27.
